Activity calls are given as the source filed them. The calls are words filed in the database; no cut-off is given here.
Columns and labels:
[1] = tested on: NCI-H1975; test: Induction of apoptosis in human NCI-H1975 cells assessed as increase in cleaved PARP expression level at 300 nM to 1 uM after 24 hrs by Western blot method; format: functional, cell-based
[2] = tested on: NCI-H1975; test: Induction of apoptosis in human NCI-H1975 cells xenografted in po dosed nu/nu mouse administered for 21 days by DAB-chromogen-based TUNEL assay
[3] = tested on: PC-9; test: Induction of apoptosis in human PC9 cells assessed as increase in cleaved caspase-3 expression level at 300 nM to 1 uM after 24 hrs by Western blot method; format: functional, cell-based
[4] = tested on: HCC827; test: Antiproliferative activity against human HCC827 cells harboring EGFR del19 mutant after 72 hrs by CellTiter-Glo assay; format: functional; settings: HCC827, 72 h
[5] = tested on: NCI-H1975; test: Induction of apoptosis in human NCI-H1975 cells assessed as increase in cleaved caspase-3 expression level at 300 nM to 1 uM after 24 hrs by Western blot method; format: functional, cell-based
[6] = biological target: ALK tyrosine kinase receptor (Homo sapiens, UniProt Q9UM73, F1174L); test: Inhibition of recombinant human N-terminal GST/His6-fused ALK F1174L mutant expressed in Sf9 insect cells using Tyr 1 peptide as substrate after 1 hr by Z-LYTE assay
[7] = tested on: ALK tyrosine kinase receptor (Homo sapiens), Q9UM73 [G1202R]
[8] = biological target: T1, Epidermal growth factor receptor (Homo sapiens, UniProt P00533); test: Inhibition of TEL-fused EGFR (unknown origin) expressed in mouse BAF3 cells assessed as decrease in cell proliferation after 72 hrs by CellTiter-Glo assay; format: cell-based
[9] = tested on: A549; test: Antiproliferative activity against human A549 cells harboring wild-type EGFR after 72 hrs by CellTiter-Glo assay; format: functional; settings: A549, 72 h
[10] = biological target: T1, Epidermal growth factor receptor; test: Inhibition of EGFR in human A549 cells assessed as reduction in EGF-induced ERK phosphorylation at Thr202/Tyr204 residues up to 3 uM after 4 hrs by immunoblotting method; format: cell-based
[11] = tested on: NCI-H3255; test: Antiproliferative activity against human H3255 cells harboring EGFR L858R mutant after 72 hrs by CellTiter-Glo assay; format: functional; settings: NCI-H3255, 72 h
[12] = biological target: T1, Epidermal growth factor receptor; test: Inhibition of EGFR phosphorylation at Y1068 in human PC9 cells at 30 nM after 4 hrs by immunoblotting method; format: cell-based
[13] = biological target: T1, Epidermal growth factor receptor; test: Inhibition of EGFR in human A549 cells assessed as reduction in EGF-induced P70S6K phosphorylation at Thr389 residue up to 3 uM after 4 hrs by immunoblotting method; format: cell-based
[14] = Half life in Sprague-Dawley rat at 1 mg/kg, iv; format: ADME, organism-based; settings: in vivo
Outline: (§1)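 Rats dosed once intravenously at 1 mg/kg or orally at 10 mg/kg. Plasma exposure parameters derived: AUC0-t, AUC0-∞, MRT(0-t), Cmax, Tmax, T1/2 and oral bioavailability (F%). Values reported as mean ± spread.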

[15] = biological target: T1, Epidermal growth factor receptor; test: Inhibition of EGFR in human A549 cells assessed as reduction in EGF-induced 4EBP1 phosphorylation at Thr37/46 site up to 3 uM after 4 hrs by immunoblotting method; format: cell-based
[16] = biological target: T1, Epidermal growth factor receptor; test: Inhibition of EGFR in human A549 cells assessed as reduction in EGF-induced AKT phosphorylation at Thr308 residue up to 3 uM after 4 hrs by immunoblotting method; format: cell-based
[17] = tested on: NCI-H1975; test: Cell cycle arrest in human NCI-H1975 cells assessed as accumulation at G0/G1 phase at 0.03 to 1 uM after 24 hrs by propidium iodide/RNase staining-based flow cytometry; format: functional
[18] = Antiproliferative activity against CHO cells after 72 hrs by CellTiter-Glo assay; format: cell-based, Cricetulus griseus; settings: chinese hamster
[19] = tested on: A549; test: Induction of apoptosis in human A549 cells assessed as increase in cleaved PARP expression level up to 1 uM after 24 hrs by Western blot method; format: functional, cell-based
[20] = biological target: Epidermal growth factor receptor (Homo sapiens, UniProt P00533, T790M); test: Inhibition of recombinant human GST-tagged EGFR T790M mutant expressed in Baculovirus expression system using Tyr 4 peptide as substrate after 1 hr in presence of ATP by Z-LYTE assay
[21] = biological target: Epidermal growth factor receptor (Homo sapiens, UniProt P00533, L858R/T790M); test: Inhibition of recombinant human GST-tagged EGFR L858R/T790M mutant expressed in Baculovirus expression system using Tyr 4 peptide as substrate after 1 hr in presence of ATP by Z-LYTE assay
[22] = tested on: NCI-H3122; test: Antitumor activity against human NCI-H3122 cells xenografted in nu/nu mouse assessed as tumor growth inhibition at 20 mg/kg, po qd administered for 28 days; format: functional; settings: 672 h, read-out: TGI
[23] = organism: Homo sapiens; test: Selectivity index, ratio of IC50 for recombinant human GST-tagged EGFR L858R mutant to IC50 for recombinant human GST-tagged EGFR L858R/T790M mutant
[24] = tested on: A549; test: Cell cycle arrest in human A549 cells assessed as accumulation at G0/G1 phase at 0.03 to 1 uM after 24 hrs by propidium iodide/RNase staining-based flow cytometry; format: functional
[25] = tested on: NCI-H3122; test: Antitumor activity against human NCI-H3122 cells xenografted in nu/nu mouse assessed as tumor growth inhibition at 40 mg/kg, po qd administered for 28 days; format: functional; settings: 672 h, read-out: TGI
[26] = biological target: ALK tyrosine kinase receptor (Homo sapiens, UniProt Q9UM73, L1196M); test: Inhibition of recombinant human N-terminal GST/His6-fused ALK L1196M mutant expressed in Sf9 insect cells using Tyr 1 peptide as substrate after 1 hr by Z-LYTE assay
[27] = tested on: PC-9; test: Cell cycle arrest in human PC9 cells assessed as accumulation at G0/G1 phase at 0.03 to 1 uM after 24 hrs by propidium iodide/RNase staining-based flow cytometry; format: functional
[28] = tested on: Epidermal growth factor receptor (Homo sapiens), P00533 [T790M]; test: Inhibition of TEL-fused EGFR T790M mutant (unknown origin) expressed in mouse BAF3 cells assessed as decrease in cell proliferation after 72 hrs by CellTiter-Glo assay; format: cell-based
[29] = biological target: ALK tyrosine kinase receptor (Homo sapiens, UniProt Q9UM73)
[30] = tested on: Mus musculus; test: Toxicity in nu/nu mouse xenografted with human NCI-H3122 cells assessed as change in body weight at 10 to 40 mg/kg, po qd administered for 28 days; format: organism-based; settings: in vivo, 672 h
[31] = AUC (0 to t) in Sprague-Dawley rat at 1 mg/kg, iv; format: ADME, organism-based; settings: in vivo; outline: as §1
[32] = tested on: NCI-H1975; test: Antitumor activity against human NCI-H1975 cells xenografted in nu/nu mouse assessed as tumor growth inhibition at 40 mg/kg, po qd administered for 21 days; settings: 504 h, read-out: TGI
[33] = tested on: A549; test: Induction of apoptosis in human A549 cells assessed as increase in cleaved caspase-3 expression level up to 1 uM after 24 hrs by Western blot method; format: functional, cell-based

T1 sequence (P00533 whole entry, the tested form may be a part): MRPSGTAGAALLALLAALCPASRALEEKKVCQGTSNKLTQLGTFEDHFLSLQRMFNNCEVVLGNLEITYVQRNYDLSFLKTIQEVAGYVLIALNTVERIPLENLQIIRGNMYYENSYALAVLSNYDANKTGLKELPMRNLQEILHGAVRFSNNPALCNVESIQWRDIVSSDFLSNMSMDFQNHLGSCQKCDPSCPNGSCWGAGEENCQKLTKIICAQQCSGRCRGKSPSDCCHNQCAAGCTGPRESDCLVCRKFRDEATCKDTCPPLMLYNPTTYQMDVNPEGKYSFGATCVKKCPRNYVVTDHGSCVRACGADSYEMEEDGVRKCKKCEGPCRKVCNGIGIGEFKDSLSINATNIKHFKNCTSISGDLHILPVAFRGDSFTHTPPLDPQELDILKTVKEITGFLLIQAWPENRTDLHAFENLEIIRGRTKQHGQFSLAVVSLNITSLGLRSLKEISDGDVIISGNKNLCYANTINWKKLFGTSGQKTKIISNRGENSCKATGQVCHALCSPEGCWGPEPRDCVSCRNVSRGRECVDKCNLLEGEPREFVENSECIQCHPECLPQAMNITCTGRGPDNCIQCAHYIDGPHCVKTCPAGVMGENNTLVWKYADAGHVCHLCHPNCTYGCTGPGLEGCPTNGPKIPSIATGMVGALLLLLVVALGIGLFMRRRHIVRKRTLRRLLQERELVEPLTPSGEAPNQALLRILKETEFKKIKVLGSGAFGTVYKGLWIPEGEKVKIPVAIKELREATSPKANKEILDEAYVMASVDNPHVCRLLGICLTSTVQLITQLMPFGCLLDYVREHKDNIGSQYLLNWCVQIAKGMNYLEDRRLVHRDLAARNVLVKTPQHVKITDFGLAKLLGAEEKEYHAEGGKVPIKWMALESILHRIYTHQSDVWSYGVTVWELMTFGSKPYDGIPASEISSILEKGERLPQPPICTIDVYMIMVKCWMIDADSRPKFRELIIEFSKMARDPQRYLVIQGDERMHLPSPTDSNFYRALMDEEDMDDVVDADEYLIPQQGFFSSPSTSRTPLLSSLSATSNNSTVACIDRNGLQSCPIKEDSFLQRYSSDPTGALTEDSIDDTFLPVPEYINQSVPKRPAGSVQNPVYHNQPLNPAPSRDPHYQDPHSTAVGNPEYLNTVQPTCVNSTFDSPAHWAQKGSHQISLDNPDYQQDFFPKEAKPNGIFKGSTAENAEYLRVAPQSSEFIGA
Chain of Epidermal growth factor receptor (Homo sapiens), P00533 [T790M] (P00533 whole entry T790M, the tested form may be a part): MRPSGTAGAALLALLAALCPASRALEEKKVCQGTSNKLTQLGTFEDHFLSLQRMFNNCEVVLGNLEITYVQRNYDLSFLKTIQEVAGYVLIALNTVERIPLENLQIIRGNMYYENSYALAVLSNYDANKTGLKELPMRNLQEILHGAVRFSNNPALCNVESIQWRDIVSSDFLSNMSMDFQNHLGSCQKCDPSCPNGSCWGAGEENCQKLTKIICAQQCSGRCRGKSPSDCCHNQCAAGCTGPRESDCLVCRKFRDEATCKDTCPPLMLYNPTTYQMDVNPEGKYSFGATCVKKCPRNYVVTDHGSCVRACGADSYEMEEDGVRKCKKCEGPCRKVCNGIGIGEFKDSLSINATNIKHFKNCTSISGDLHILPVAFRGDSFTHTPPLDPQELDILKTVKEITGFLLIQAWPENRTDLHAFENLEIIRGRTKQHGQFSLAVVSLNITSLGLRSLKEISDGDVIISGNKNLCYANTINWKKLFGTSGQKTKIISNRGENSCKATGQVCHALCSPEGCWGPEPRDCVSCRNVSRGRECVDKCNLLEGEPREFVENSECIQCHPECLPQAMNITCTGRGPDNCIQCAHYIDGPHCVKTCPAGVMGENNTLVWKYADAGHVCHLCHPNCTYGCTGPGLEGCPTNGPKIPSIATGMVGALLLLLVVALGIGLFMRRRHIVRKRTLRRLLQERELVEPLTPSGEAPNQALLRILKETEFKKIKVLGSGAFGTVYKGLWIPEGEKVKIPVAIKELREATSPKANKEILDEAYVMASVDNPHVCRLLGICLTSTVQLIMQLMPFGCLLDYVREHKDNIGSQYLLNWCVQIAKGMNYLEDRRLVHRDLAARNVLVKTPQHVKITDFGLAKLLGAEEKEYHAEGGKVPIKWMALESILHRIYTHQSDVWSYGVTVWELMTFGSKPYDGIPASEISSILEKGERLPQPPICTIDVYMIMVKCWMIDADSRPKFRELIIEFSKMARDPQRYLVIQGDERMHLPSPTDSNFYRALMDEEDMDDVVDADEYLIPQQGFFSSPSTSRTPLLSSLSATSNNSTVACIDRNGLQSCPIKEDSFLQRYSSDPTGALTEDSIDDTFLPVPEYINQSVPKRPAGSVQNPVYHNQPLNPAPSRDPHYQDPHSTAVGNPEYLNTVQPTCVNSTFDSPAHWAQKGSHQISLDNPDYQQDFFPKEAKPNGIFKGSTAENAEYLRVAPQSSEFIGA
Chain of ALK tyrosine kinase receptor (Homo sapiens, UniProt Q9UM73, F1174L) (Q9UM73 19-1620 F1174L limits assumed): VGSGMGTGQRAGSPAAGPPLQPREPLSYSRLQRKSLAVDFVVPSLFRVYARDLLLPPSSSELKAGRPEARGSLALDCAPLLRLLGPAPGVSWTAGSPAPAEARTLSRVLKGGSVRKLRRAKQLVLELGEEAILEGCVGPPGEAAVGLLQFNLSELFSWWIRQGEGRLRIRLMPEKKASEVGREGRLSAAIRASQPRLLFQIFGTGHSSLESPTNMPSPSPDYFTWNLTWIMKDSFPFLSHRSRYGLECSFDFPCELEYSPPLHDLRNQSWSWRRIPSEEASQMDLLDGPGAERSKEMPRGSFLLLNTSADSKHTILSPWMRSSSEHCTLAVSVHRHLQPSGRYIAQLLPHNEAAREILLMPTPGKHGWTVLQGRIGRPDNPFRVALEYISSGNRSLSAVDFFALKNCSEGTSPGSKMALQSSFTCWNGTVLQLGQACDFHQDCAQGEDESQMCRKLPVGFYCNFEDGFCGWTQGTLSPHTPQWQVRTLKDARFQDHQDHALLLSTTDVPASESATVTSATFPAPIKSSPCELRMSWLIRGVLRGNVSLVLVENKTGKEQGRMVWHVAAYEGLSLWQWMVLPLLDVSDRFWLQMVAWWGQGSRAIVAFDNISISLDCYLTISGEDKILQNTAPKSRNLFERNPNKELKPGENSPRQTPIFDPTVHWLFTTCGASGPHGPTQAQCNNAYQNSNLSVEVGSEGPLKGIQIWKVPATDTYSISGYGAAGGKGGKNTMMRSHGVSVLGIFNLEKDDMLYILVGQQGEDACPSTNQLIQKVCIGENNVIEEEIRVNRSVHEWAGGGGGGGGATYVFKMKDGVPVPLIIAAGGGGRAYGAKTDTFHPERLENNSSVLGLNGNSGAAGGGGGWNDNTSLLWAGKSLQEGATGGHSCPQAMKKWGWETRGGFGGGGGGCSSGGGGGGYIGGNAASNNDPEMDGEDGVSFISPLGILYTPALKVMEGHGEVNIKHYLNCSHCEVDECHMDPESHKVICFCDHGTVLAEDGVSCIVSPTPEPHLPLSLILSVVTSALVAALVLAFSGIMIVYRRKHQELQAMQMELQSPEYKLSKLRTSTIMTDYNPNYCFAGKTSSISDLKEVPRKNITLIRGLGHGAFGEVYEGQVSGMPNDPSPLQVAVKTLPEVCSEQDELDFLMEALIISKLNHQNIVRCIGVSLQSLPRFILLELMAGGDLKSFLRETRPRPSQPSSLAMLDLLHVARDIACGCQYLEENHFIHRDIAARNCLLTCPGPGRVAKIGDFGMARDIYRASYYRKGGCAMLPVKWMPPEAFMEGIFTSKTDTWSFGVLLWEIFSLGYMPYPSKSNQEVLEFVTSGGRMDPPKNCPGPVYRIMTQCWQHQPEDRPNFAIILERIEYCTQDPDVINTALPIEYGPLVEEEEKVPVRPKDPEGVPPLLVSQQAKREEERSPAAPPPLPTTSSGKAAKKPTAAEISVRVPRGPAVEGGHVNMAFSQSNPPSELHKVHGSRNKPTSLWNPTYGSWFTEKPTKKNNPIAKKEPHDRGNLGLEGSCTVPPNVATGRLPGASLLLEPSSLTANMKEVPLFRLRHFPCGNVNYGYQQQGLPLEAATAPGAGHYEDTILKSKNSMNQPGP
Chain of ALK tyrosine kinase receptor (Homo sapiens, UniProt Q9UM73, L1196M) (Q9UM73 19-1620 L1196M limits assumed): as the sequence (Q9UM73 19-1620 F1174L limits assumed) above, with L1156F, L1178M counted along it
Chain of ALK tyrosine kinase receptor (Homo sapiens, UniProt Q9UM73) (Q9UM73 19-1620 limits assumed): as the sequence (Q9UM73 19-1620 F1174L limits assumed) above, with L1156F counted along it

For `C=CC(=O)Nc1cc(Nc2ncc(Cl)c(Nc3ccccc3S(=O)(=O)C(C)C)n2)c(OC)cc1N1CCCN(C)CC1`, the Activity [1] was “Active”, the Activity [2] was “Dose-dependent effect” and the Activity [3] was “Active”. The GI50 [4] was 6.2 nM, the Activity [5] was “Active” and the IC50 [6] was 0.92 nM. The GI50 [7] was 460 nM, the GI50 [8] was 16 nM and the GI50 [9] was 5600 nM. For the same compound, the inhibition [10] was “inactive”, the GI50 [11] was 31 nM and the inhibition [12] was “Active”. For the same compound, the inhibition [13] was “inactive”, the half-life [14] was 59.5 min and the inhibition [15] was “inactive”. The inhibition [16] was “inactive”, the Activity [17] was “Active” and the GI50 at 72 h [18] was 1800 nM. For the same compound, the Activity [19] was “inactive”, the IC50 [20] was 3.9 nM and the IC50 [21] was 3.6 nM. For the same compound, the inhibition in vivo at 20 mg/kg [22] was 68.3%, the Ratio IC50 [23] was 20 to 30 and the Activity [24] was “inactive”. The inhibition in vivo at 40 mg/kg [25] was 78.4%, the IC50 [26] was 0.59 nM and the Activity [27] was “Active”. For the same compound, the GI50 [28] was 8 nM, the GI50 [29] was 1 nM and the Activity [30] was “Non-Toxic”. The AUC(0-t) [31] was 707 ng·h/mL, the inhibition in vivo at 40 mg/kg [32] was 99% and the Activity [33] was “inactive”.

Reference: ChEMBL document CHEMBL4145441, “Discovery of N-(5-((5-chloro-4-((2-(isopropylsulfonyl)phenyl)amino)pyrimidin-2-yl)amino)-4-methoxy-2-(4-methyl-1,4-diazepan-1-yl)phenyl)acrylamide (CHMFL-ALK/EGFR-050) as a potent ALK/EGFR dual kinase inhibitor capable of overcoming a variety of ALK/EGFR associated drug resistant mutants in NSCLC” (Eur J Med Chem, 2017)
